Sampled rows, rich in hits. Any-hit rate of the full collection: about 4.1%.
Dynein transport = blocks dynein driven cargo transport along microtubules. 3617.4 mouse cells, GR-EGFP nuclear translocation imaging; test concentration mostly 20 µM; stimulated with dexamethasone, 1 µM; stronger effect = lower value. z-score, hits read low. 220,000 tested, 0.47% active. AID 1381;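 active means plate z-score of nuclear minus cytoplasmic receptor signal below a set negative limit, without overly bright fluorescence or cell loss, cut at about -3.5 in these data, passing the limit was not always enough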;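 further: z-score of nuclear minus cytoplasmic ring GR-EGFP intensity difference per well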
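Also added – dexamethasone, 1.0 µM final · Buffer or medium – tet-free, stripped-serum medium · Schedule – induction 48 h, compound 1 h, agonist 30 min · Detection – formaldehyde fixation, Hoechst nuclear stain, 10x automated fluorescence imaging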
DTT redox prof = compounds producing H2O2 with reducing agent – biochemical, NIH compound library profiling, artefact control for MLSCN library redox annotation, primary screen. DTT-dependent redox cycling H2O2, phenol red/HRP absorbance; 100% = 100 µM peroxide control, 0% = buffer. activation, % at 10 µM. 200,000 tested, 0.03% active. AID 878;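 active means activation of at least 50% relative to the plate's high and low controls in the primary single-dose screen; inactive means activation below 50%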;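 further: compound incubated with DTT at 0.8 mM final as the reducing agent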
Autophagy HCS = alters autophagy in cells | AID 463193 | MEF GFP-LC3 puncta imaging; test concentration mostly 10 µM | calls only at 10 µM (by protocol) | 190,000 tested, 0.98% active;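 active means percentage of spot-positive cells more than 3 SD above its plate mean, without a fluorescence outlier flag or 80% toxicity; inconclusive means no clear call, values can overlap the other calls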;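 further: spot-positive cell cutoff set from DMSO-treated cells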
Cl transport mod = KCC2 (human) Cl- transport modulation; Q9H2X9; KCC2 cells, thallium flux FluoZin-2 fluorescence; B-score of Tl+ flux slope (higher = more flux/activation; lower = inhibition) at 10 µM; 190,000 tested, 2.2% active; AID 1456;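 active means thallium flux slope and its plate-corrected score both differing from the plate sample mean at a set confidence after two filtering rounds, in either direction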;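 further: slope of fluorescence scaled to starting intensity during 10 to 20 s after thallium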
Target sequence (Q9H2X9 whole entry, looked up): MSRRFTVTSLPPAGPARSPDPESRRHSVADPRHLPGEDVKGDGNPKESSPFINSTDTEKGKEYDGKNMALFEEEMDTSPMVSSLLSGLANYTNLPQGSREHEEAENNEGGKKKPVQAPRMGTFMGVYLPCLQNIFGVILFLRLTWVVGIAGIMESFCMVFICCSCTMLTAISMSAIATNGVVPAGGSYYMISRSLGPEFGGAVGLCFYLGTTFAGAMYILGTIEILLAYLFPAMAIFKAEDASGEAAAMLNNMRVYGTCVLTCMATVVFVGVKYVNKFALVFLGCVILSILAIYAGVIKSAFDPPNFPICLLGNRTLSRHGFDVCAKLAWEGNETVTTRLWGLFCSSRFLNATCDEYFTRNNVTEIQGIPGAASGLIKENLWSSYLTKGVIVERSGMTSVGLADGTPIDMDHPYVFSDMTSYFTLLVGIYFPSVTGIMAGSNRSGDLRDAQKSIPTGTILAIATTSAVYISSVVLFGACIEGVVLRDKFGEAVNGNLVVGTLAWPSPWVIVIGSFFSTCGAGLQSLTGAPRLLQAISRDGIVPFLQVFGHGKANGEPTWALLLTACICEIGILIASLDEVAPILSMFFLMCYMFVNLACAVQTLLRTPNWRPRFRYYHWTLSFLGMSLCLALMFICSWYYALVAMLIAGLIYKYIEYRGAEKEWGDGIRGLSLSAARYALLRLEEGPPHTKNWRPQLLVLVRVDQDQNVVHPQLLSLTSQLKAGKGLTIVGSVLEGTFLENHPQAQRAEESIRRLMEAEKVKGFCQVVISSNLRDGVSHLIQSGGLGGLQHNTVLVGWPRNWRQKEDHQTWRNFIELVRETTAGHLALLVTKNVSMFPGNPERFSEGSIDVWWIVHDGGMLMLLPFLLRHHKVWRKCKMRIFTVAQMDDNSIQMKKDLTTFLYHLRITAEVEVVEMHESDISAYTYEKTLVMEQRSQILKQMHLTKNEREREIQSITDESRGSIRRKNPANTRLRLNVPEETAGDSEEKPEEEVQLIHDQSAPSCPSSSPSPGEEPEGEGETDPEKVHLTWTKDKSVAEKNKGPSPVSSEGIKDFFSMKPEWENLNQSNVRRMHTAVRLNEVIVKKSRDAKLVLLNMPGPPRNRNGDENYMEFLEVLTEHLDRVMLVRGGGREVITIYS
ROMK mod = human ROMK K+ channel modulation, primary screen; P48048; Tet-inducible ROMK, thallium flux fluorescence; actives lie on both sides; B-score at 10 µM; 130,000 tested, 2% active;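 active means signal ratio slope over the read window, or its plate-corrected B-score, at least 3 SD from the plate mean, either direction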;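 further: B-score of the F/F0 ratio slope over 7 to 12 s after thallium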
ROMK retest = confirmation of human ROMK potassium channel modulators; normalized thallium flux (F/F0 slope) at 10 µM; AID 1917; ROMK thallium flux, fluorescence ratio; stronger effect = lower value; shares compounds with ROMK mod; 3,000 tested, 54% active;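 active means Flux at 10 µM at least 3 SD below or above vehicle control mean in one or both replicates; inconclusive means no clear call, values can overlap the other calls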
An asterisk follows results filed as active; i = inactive; ? = inconclusive; . = no result given.

SMILES	Dynein transport	DTT redox prof	Autophagy HCS	Cl transport mod	ROMK mod	ROMK retest
Cc1c(NC(=S)NC(=O)c2ccc(-c3ccc(Cl)cc3)o2)cccc1C(=O)O	1.6	-2	i	-4.4	3.5*	0.089
Cc1cc(Cl)c(S(=O)(=O)Nc2ccc3c(c2)OCCO3)cc1OCC(=O)NC1CCCCC1	-0.097	0	i	-0.064	-3.2*	0.066*
Cn1cc(CN2CCN(c3ccccc3)CC2)c2ccccc21	-0.09	-1	i	0.28	-5.2*	0.056*
Cc1ccc(Cn2c(=O)n(CCC(=O)NCc3ccc4c(c3)OCO4)c(=O)c3ccccc32)cc1	0.11	-1	i	-1.2	.	.
COCCN=c1scc(-c2ccco2)n1/N=C/c1ccc(O)c(O)c1O	-1.3	-2	i	-0.078	3.2*	0.079
O=C1/C(=C/c2cccnc2)SC(=S)N1c1ccccc1	-0.27	1	i	-0.15	.	.
O=C(c1ccncc1)c1ccc(N2CCN(C3CC(=O)N(Cc4cccs4)C3=O)CC2)cc1 (stereo unspecified)	-1.3	0	i	-1.7	.	0.06*
CCOC(=O)Cc1csc(NC(=O)CSc2ncnc3c2cnn3-c2ccccc2Cl)n1	-1	5	i	-2.8	.	0.054*
CCc1cc2c(=O)c(-c3cscn3)coc2cc1O	0.42	0	i	-0.62	2.5*	0.076
Cc1[nH]n(-c2ccccc2)c(=O)c1C=Nc1ccc2[nH]c(=O)[nH]c2c1	9.8	1	i	-0.58	.	.
OCCC1CN(Cc2nc(-c3ccc(F)cc3)cs2)CCN1CCc1ccccc1 (stereo unspecified)	-1.1	-1	i	-2.8	-3.9*	0.054*
Cc1ccc(CC(=O)NCCS(=O)c2ccc(C)cc2)cc1 (stereo unspecified)	0.0031	-1	i	.	0.51	.
O=C(CCN1C(=O)C2C3C=CC(C3)C2C1=O)NCCN1CCCc2ccccc21 (stereo unspecified)	-0.43	0	i	-0.037	.	.
CN1CCN(c2oc(-c3ccco3)nc2S(=O)(=O)c2ccccc2)CC1	-0.67	-4	i	0.083	.	.
COc1ccccc1-n1cc(C(=O)NCC(=O)NCc2ccc(F)cc2)c2ccccc2c1=O	-0.3	0	i	.	3.1*	0.085
COc1ccc(N(CC(=O)NN=C2CCCC2)S(=O)(=O)c2ccccc2)cc1	0.26	-4	i	-0.67	1.8*	0.088
CCCCOc1ccc(OC(=O)Nc2cc(Cl)ccc2OC)cc1	-0.32	.	.	0.05	.	.
Nc1nc2ccccc2n1C(=O)c1ccccc1	0.79	0	i	0.4	2.1*	0.076
Cc1cc(/C=C2\SC(=Nc3ccc(F)cc3)NC2=O)c(C)n1-c1ccc(S(N)(=O)=O)cc1	0.15	-1	i	-0.2	3.3*	0.085
CCOC(=O)C1=NN(c2ccc(C)cc2)CC1C(=O)OC (stereo unspecified)	-0.47	0	i	-0.55	0.74	.
CCOC(=O)c1cc(-c2ccccc2)n(CC(=O)Nc2cccc(OC)c2)c1C	-0.13	0	i	0.76	-4.8*	0.079
CCOC(=O)N1CCN(c2ncnc3c2[nH]c2ccc(F)cc23)CC1	0.17	-7	i	0.74	.	.
O=C(CSc1nnnn1C1CC2CCC1C2)Nc1ccnc2ccccc12 (stereo unspecified)	-0.62	-1	i	-0.43	.	?
Cc1ccc(S(=O)(=O)c2c(C)cc(C)nc2N2CCCC2)cc1	-0.89	0	i	-0.88	0.055	.
COc1ccc2cc(Br)ccc2c1CC(=O)NC1CC(C)(C)NC(C)(C)C1	0.11	0	i	.	-2.9*	0.067*
SMILES	Dynein transport	DTT redox prof	Autophagy HCS	Cl transport mod	ROMK mod	ROMK retest
COC(=O)c1c(NC(=O)CSc2nnc(-c3ccco3)n2Cc2ccccc2)sc(C)c1C	-0.14	0	i	-0.72	-3.1*	0.065*
Cc1ccc(C(=O)N/C(=C\c2ccc(-c3ccc([N+](=O)[O-])cc3)o2)C(=O)NC2CCS(=O)(=O)C2)cc1 (stereo unspecified)	-0.079	1	i	-0.67	.	0.047*
Nc1ccc(-c2ccc(C(=O)O)s2)cn1	-0.82	0	i	-0.76	0.29	.
CCn1ncc(/C=N\NC(=O)c2ccc3c(c2)c(C)c(C)n3Cc2ccccc2)c1C	0.55	0	i	-0.22	0.92	.
COc1ccc(C2(O)CCN(CCCCOc3ccccc3)CC2)cc1	-0.63	2	i	-0.54	-4.6*	0.061*
Cc1ccccc1NC(=O)OCc1cn(-c2ccc(Cl)cc2)nn1	-1.9	-12	i	0.45	.	.
NC(=O)CSc1nc2c(c(=O)n1-c1ccccc1)C1(CCCCC1)Cc1ccccc1-2	0.46	-1	i	0.58	-0.056	.
CC(c1ccco1)N(C(=O)CSc1ccc(Br)cc1)c1ccccn1 (stereo unspecified)	-1.2	0	i	-1.2	-4.1*	0.058*
CCN(CC)CCN(Cc1cc2ccc(C)cc2[nH]c1=O)C(=O)Nc1ccc(Cl)cc1	-0.41	0	i	0.0099	-0.48	.
CC(C)(C)N(Cc1ccccc1)C(=O)COC(=O)c1cccc([N+](=O)[O-])c1	-0.45	-2	i	-0.6	0.031	.
Cc1cc(C(=O)OCc2nnc(-c3ccccc3)o2)c(C)n1-c1ccccc1	-1.1	0	i	0.35	.	.
C=CCn1c(Oc2cccc(C)c2)nc2c1c(=O)n(C)c(=O)n2C	-0.17	0	i	0.075	0.66	.
CCCC(c1nnnn1C(C)(C)C)N1CCN(c2ccccc2)CC1 (stereo unspecified)	-0.92	0	i	0.00076	-13*	0.083
COC(=O)c1c(C)oc(C)c1S(=O)(=O)NCc1ccco1	0.76	.	.	0.15	.	.
Cc1ccc(OCc2nnc(SCC(=O)C(C)(C)C)n2Cc2ccco2)cc1	0.0046	0	i	.	-3.6*	0.075
COc1ccc(N2C(=O)C3CCCCC3C2=O)cc1NC(=O)c1ccccc1 (stereo unspecified)	-0.33	0	i	-0.016	0.3	.
COc1ccc(S(=O)(=O)N2CCOCC2)cc1C(C)C	1.1	1	i	-0.39	.	.
CCOc1cc(/C=N/Nc2cccc(C(=O)O)c2)ccc1OCC(=O)N1CCCCC1	-0.91	0	i	0.15	0.38	.
COc1ccc2c(C)cc(SCC(=O)N3CCOCC3)nc2c1	0.094	-1	i	.	-0.32	.
CCn1c(SCC(=O)Nc2ccccc2N2CCCCC2)nc2c1c(=O)n(C)c(=O)n2C	0.22	2	i	-0.2	.	0.074
CCOc1ccc2c(c1)/C(=C(\C(Cl)=C(Cl)Cl)[N+](=O)[O-])N2	0.26	-2	i	0.0069	-4.7*	0.053*
O=C(NCc1ccccc1)N1CCC(n2cnc3cc(F)ccc32)CC1	0.25	-4	i	0.08	.	0.069*
Cc1ccc(NC(=O)C2CC(=O)Nc3nncn32)cc1 (stereo unspecified)	1.5	0	i	0.53	0.05	.

Source: PubChem BioAssay (several laboratories)
